NR3A LBD binder – NR3A (human) ligand-binding domain modulation; NR3A LBD differential scanning fluorimetry, Tm shift; 0% = protein alone, 100% = glycine-bound protein; Tm shift relative to glycine control, % at 25 µM; 340,000 compounds, 2.5% hits; AID 1259313;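 active = melting temperature shift of at least 10% of the positive control shift, at one fixed dose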
MT1-MMP act inh – inhibitors of human MT1-MMP activation. P50281. HT1080 RFP-PRO-GFP cells, GFP/RFP ratio fluorescence, overnight; percent of plate control window, DMSO zero. GFP/RFP ratio change, % at 20 µM. 360,000 compounds, 0.061% hits. AID 651647;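 active = GFP/RFP ratio change of at least 30% with cell ATP level not reduced by more than half and red fluorescence within 50% of control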
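Test system: HT1080 RFP-PRO-GFP cells; Benchmarks: DMSO and RFP-L50D-GFP cell wells; Timing: cells overnight before dosing, compound overnight, 37 °C, 5% CO2; Compound: one 20 µM compound dose with 1% DMSO; Read-out: GFP/RFP fluorescence ratio.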
ADAM17 inh – ADAM17 inhibition, QFRET primary screen. P78536. recombinant ADAM17, EDANS/DABCYL FRET peptide cleavage. inhibition, % at 6.95 µM. 370,000 compounds, 0.83% hits. AID 720648;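 active = inhibition above the mean of compounds lying between control limits plus 3 SD, set per campaign, cut at about 8.5% in these data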;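 note: 0% = DMSO-only wells as the low control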
Target sequence (P78536 215-824 limits assumed): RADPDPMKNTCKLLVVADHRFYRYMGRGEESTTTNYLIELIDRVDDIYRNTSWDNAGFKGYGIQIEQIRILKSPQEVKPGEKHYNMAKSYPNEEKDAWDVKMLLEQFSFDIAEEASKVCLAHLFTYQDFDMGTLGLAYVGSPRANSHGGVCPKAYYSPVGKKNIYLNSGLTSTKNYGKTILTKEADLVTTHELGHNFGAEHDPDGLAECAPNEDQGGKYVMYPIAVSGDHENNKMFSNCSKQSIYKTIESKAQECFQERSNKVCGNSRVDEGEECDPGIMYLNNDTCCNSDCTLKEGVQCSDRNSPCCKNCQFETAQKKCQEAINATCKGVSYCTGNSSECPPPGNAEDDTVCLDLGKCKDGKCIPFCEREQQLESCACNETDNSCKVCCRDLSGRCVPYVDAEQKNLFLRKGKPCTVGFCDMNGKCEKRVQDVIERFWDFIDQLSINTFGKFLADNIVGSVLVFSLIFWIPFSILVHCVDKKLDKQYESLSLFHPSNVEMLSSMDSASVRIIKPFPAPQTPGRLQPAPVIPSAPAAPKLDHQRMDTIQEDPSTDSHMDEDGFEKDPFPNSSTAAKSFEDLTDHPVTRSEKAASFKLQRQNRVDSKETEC
MPTP block – permeability transition pore inhibition; inhibition, % at 10 µM; 360,000 compounds, 1.4% hits; isolated mouse mitochondria, Ca2+ swelling absorbance, 30 min;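 active = inhibition of 50% or more, scaled per plate between neutral and stimulator controls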;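 note: 0% = DMSO wells given calcium and 100% = 1 mM EGTA wells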
ADAM10 inh – inhibitors of human ADAM10 | O14672 | recombinant ADAM10, EDANS/DABCYL FRET peptide cleavage, 3 h | inhibition, % at 7 µM | 370,000 compounds, 0.62% hits | AID 720582;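 active = inhibition above a per-campaign cutoff equal to the mean of compounds falling between control-based bounds plus 3 SD, cut at about 20% in these data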;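 note: 0% = DMSO wells while the 100% control is not disclosed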
SKN-1 inh – inhibitors of C. elegans SKN-1 | AID 624304 | 360,000 compounds, 0.49% hits | C. elegans VP596 Pgst-4::GFP/RFP ratio, acrylamide-induced, 24 h | inhibition, % at 21.8 µM;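 active = interference check ratio from 0.5 to 1.5 plus GFP to RFP signal ratio inhibition reaching or exceeding a fixed threshold, cut at about 30% in these data, passing the limit was not always enough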
* = called active by the depositor; / = no result given. Shown are actives, neighbours in structure and some others; about 4.7% of the full set was active somewhere.

SMILES | NR3A LBD binder | MT1-MMP act inh | ADAM17 inh | MPTP block | ADAM10 inh | SKN-1 inh
COc1ccc2nc(NC(=O)c3ccc4ncsc4c3)sc2c1 | 26.3* | 4.1 | / | 0.6 | / | 5.9
Cc1cccc(N=C2NN=C(c3c(C)[nH]c4ccccc34)CS2)c1 | 19.5* | -4.6 | 6.9 | 1.8 | 14.2 | -3.4
Cc1cc(-n2c(SCC(=O)NCc3cccs3)nc3n[nH]c(C)c3c2=N)ccc1Cl | 4.3 | 18.1 | 3.0 | 2.6 | 7.8 | 8.3
CC(=O)Nc1cccc(NC(=O)CSc2ncc(C(=O)Nc3ccc(F)cc3)c(=O)n2C)c1 | 18.1* | -0.3 | 0.2 | -1.7 | -9.2 | 4.8
O=c1oc(-c2cccs2)nc2ccc(Br)cc12 | 0.8 | -4.9 | 1.8 | 3.3 | 12.6 | -0.4
COc1ccc(CN2CCC(n3nccc3NC(=O)C3CC3)CC2)cc1O | 14.1* | -0.3 | -9.0 | 1.6 | -8.6 | 2.5
COc1nc(-c2ccccc2)nnc1-c1ccccc1 | 0.7 | -2.7 | 0.1 | -0.5 | 5.2 | 51.7*
COc1ccc(Nc2c[nH]c(=O)[nH]c2=O)cc1 | 1.9 | 2.9 | -0.3 | -3.1 | -6.9 | 34.2
Cc1ccc(/C=N/NC(=O)c2nnn(-c3nonc3N)c2CSc2ccccc2)cc1 | 40.5* | 4.8 | 0.2 | 6.3 | -1.2 | -9.0
O=C(c1cc(Cl)cc(Cl)c1)N1CCC2CC1c1cc(-c3ccc4c(c3)OCO4)ccc12 (centres undefined) | 2.4 | 5.2 | -4.7 | -0.2 | -3.2 | -5.3
Cc1ccc(S(=O)(=O)Nc2ccccc2C(=O)OC(C)C(=O)Nc2ccc3ccccc3c2)cc1[N+](=O)[O-] (centres undefined) | 0.4 | -0.1 | 8.6 | 25.3 | 8.6 | 9.5
CCCCC1CCC(C(=O)Nc2ccc(S(=O)(=O)Nc3nccs3)cc2)CC1 (centres undefined) | 15.4* | -4.6 | / | 6.6 | / | 4.0
COc1cc(CN(C2CC2)S(=O)(=O)c2ccccc2Br)cc(OC)c1 | 14.0* | 1.0 | 4.8 | 0.3 | 9.8 | -5.0
Cc1ccc(NC(=S)NCCC(c2ccccc2)c2ccccc2)c(C)c1 | -4.8 | -3.8 | 5.2 | 12.9 | 14.3 | 0.8
CCOC(=O)Nc1cc(C)ccc1OC | -0.3 | 0.7 | -2.1 | -0.3 | -0.6 | 6.6
O=C1C=C(N2CCCCC2)C2(CCCCC2)O1 | -1.7 | 0.9 | -3.2 | -0.1 | -1.2 | 6.7
Cc1cnc(C(=O)N(CCCn2ccnc2)C2C(=O)Nc3ccccc3N=C2c2ccccc2)cn1 (centres undefined) | / | 3.7 | 1.4 | -1.8 | -6.0 | 37.1*
COc1cccc(NC(=O)Cn2c(=O)n(CCC(=O)NCc3ccco3)c(=O)c3ccccc32)c1 | 0.2 | -1.7 | -1.8 | 0.7 | 1.9 | -2.7
COc1ccc(C(=O)NCC2CCCO2)cc1 (centres undefined) | 11.6* | -2.4 | 1.2 | -3.8 | 3.8 | 1.4
COc1ccc(/C=C(\C#N)c2nc3ccc(C)cc3[nH]2)cc1Oc1ccc(C(F)(F)F)cc1[N+](=O)[O-] | 18.0* | -12.2 | -4.1 | 43.4 | -2.6 | -3.6
O=C(C=Cc1ccccc1)CC(c1ccccc1)N1CCOCC1 (centres undefined) | -45.9 | 5.3 | -0.1 | 0.4 | -10.5 | 83.1*
CCCc1nnc(NC(=O)C(=O)NCCN(CC)CC)s1 | 0.4 | 3.1 | -3.0 | 2.2 | -2.8 | -1.0
NC(=NC(=O)c1ccc(OCC(F)(F)F)nc1)c1ccccc1 | -1.4 | 2.4 | -3.5 | 2.4 | -0.6 | 38.0*
O=C(CSc1nnc(-c2cccs2)n1-c1ccccc1)N1CCCC1 | 11.1* | 1.9 | -2.3 | 0.4 | 7.8 | 7.8
COc1cccc(CNc2nc3cc(-c4ccccc4)sc3c(=O)n2C)c1OC | / | 1.0 | -1.0 | 0.4 | -3.0 | 3.3
SMILES | NR3A LBD binder | MT1-MMP act inh | ADAM17 inh | MPTP block | ADAM10 inh | SKN-1 inh
CC1(C)COC(/C=C/c2ccc([N+](=O)[O-])cc2)=N1 | 0.2 | -20.4 | -1.5 | 0.3 | -5.6 | -3.1
C=C(C)Cn1c(CCn2c3ccccc3c3ccccc32)n[nH]c1=S | -8.4 | -5.7 | 0.6 | 1.5 | -10.1 | 5.0
CNC(=O)COC(=O)CCC(=O)c1cccs1 | -1.4 | -6.6 | -0.9 | -2.2 | -8.4 | -6.0
Cn1c(=O)c2ncn(CC(=O)Nc3ccc4c5c(cccc35)CC4)c2n(C)c1=O | -2.0 | -20.7 | -8.7 | -1.5 | -28.9 | 41.9*
O=C(NS(=O)(=O)c1ccccc1)c1cccc(Br)c1 | 20.6* | 2.0 | -3.8 | 1.0 | 0.4 | -4.9
COc1ccc(-c2cn3ccccc3n2)cc1 | 26.1* | -1.8 | -98.0 | 1.7 | -238.5 | 10.7
c1ccc(CSc2ccc(-c3ccc4c(c3)OCO4)nn2)cc1 | 1.1 | 4.7 | -6.9 | -0.2 | -0.5 | -1.6
CC1=C(C(=O)Nc2cc(-c3cccc(F)c3)[nH]n2)C2(CCCCC2)OC1=O | -5.2 | 1.1 | 0.7 | 1.3 | -1.0 | -6.1
Nc1[nH]c(C(=O)c2ccccc2)c(-c2ccc(Cl)c(Cl)c2)c1C(=O)NCCc1c[nH]c2ccccc12 | / | / | 4.5 | / | 5.4 | /
CCOC(=O)Nc1sc(C)nc1-c1ccccc1 | 9.9 | 2.1 | -3.2 | -2.2 | 0.0 | 4.0
N/C(=N\OC(=O)c1ccc([N+](=O)[O-])cc1)c1cccnc1 | -3.4 | -6.8 | -2.7 | 0.6 | -7.4 | 5.2
COc1ccccc1-n1c(-c2cc(-c3ccc(F)cc3)n[nH]2)n[nH]c1=S | 18.9* | -0.5 | 3.9 | 1.4 | 7.0 | 0.3
CCNC(=O)C1(C)CCCN(Cc2cccc3c(OC)cc(C(=O)OCC)cc23)C1 (centres undefined) | / | -3.4 | -9.5 | -0.4 | -42.3 | 7.5
CCOC(=O)c1nn(-c2ccc(Cl)cc2)c2nnc(Cc3ccc(C)cc3)c(=O)n12 | 13.4* | 0.5 | 0.5 | -7.1 | -11.9 | 6.6
Cc1ccc(NC(=O)c2cccc(C(=O)Nc3ccc(C)cc3C(=O)O)c2)c(C(=O)O)c1 | 24.6* | -0.1 | -5.6 | 0.0 | -7.8 | -11.4
CCS(=O)(=O)C(C)(CCl)C(=O)Nc1ccc(C(=O)OC)cc1 (centres undefined) | 12.5* | 0.2 | -0.8 | 2.3 | -2.9 | 2.7
O=C(COC(=O)C1(c2cccc(F)c2)CCCC1)NCc1cccs1 | -0.6 | 1.7 | 3.2 | -1.7 | -2.9 | -3.3
O=C(CN1CCN(C(=O)c2ccco2)CC1)Nc1cccc(S(=O)(=O)N2CCCC2)c1 | 0.3 | -1.1 | -5.6 | 0.5 | -2.2 | 2.6
Cc1ccc(NC(=O)c2ccccc2OCC(=O)c2ccccc2)cc1 | 10.4* | 2.1 | -0.6 | 7.2 | -1.8 | 0.1
CC(/C=C1\SC(=S)N(CC(=O)O)C1=O)=C\c1ccccc1 | -0.4 | -2.0 | 1.1 | 5.1 | 5.0 | 8.2
CC1CCC/C(=N/NC(=O)c2ccccc2-n2cccc2)C1 (centres undefined) | -0.7 | -0.1 | -5.2 | 0.4 | -1.3 | 4.6
COc1ccc(S(=O)(=O)N(C)CC(=O)NCCC2=CCCCC2)cc1OC | 12.7* | 14.0 | -0.1 | -0.4 | 4.2 | -2.9

Screening data (PubChem)
